Assay outcomes deposited in PubChem BioAssay by several laboratories.
Rows were chosen to be rich in hits. Some 12% of all compounds tested hit in one or more screens of this group.
MT stabilize HCS: microtubule stabilizers in HeLa cells. HeLa tubulin immunostaining HCS, 24 h; share of cells brighter than vehicle mean+2SD. % tubulin-high responders, % at 10 µM. hit rate 0.83% among 200,000;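 active = plate Z-score above 3 for both tubulin-high and condensed-nucleus cell shares, with cell loss under 80%, at 10 µM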;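 also: anti alpha tubulin signal scored within the nucleus-defined area of each cell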
CHOP inh: blocks CHOP induction under ER stress. AID 2732. hit rate 3.8% among 220,000. inhibition, % at 10 µM. CHO-K1 CHOP-promoter luciferase, tunicamycin-induced, 15-18 h;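 active = compounds that reduced the stress-induced luciferase reporter signal by more than about 70% of percent inhibition, limit read from the data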;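 also: 0% = tunicamycin plus vehicle and 100% = wells without tunicamycin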
Dynein cargo inh: dynein cargo transport inhibition. 3617.4 mouse cells, GR-EGFP nuclear translocation imaging; test concentration mostly 20 µM; stimulated with dexamethasone, 1 µM; stronger effect = lower value. AID 1381. hit rate 0.47% among 220,000. z-score, hits read low;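 active = plate z-score of nuclear minus cytoplasmic receptor signal below a set negative limit, without overly bright fluorescence or cell loss, cut at about -3.5 in these data, passing the limit was not always enough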;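 also: z-score of nuclear minus cytoplasmic ring GR-EGFP intensity difference per well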
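Buffer or medium: Induction medium lacking tetracycline, stripped serum | Also added: Dexamethasone agonist, 1.0 µM final, for 30 min | Timing: 48 h induction, 1 h compound, 30 min dex at 37 °C | Detection: Formaldehyde fixation, Hoechst nuclear stain, 10x automated fluorescence imaging | Measure: Nuclear versus cytoplasmic GR-EGFP signal, averaged per well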
L major viab: inhibitors of Leishmania major promastigote growth | hit rate 9% among 200,000 | Leishmania major promastigotes, resazurin fluorescence viability | inhibition, % at 10 µM | AID 1063; in the data active = inhibition above about 50%;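 also: promastigotes grown with compound for 44 hours at 28 °C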
b-catenin transl: modulators of beta-catenin nuclear translocation; HeLa beta-catenin nuclear translocation, immunofluorescence imaging; nuclear translocation activity, % at 5 µM; hit rate 0.3% among 190,000; AID 1665;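 active = nuclear translocation activity above 50% at 5 µM, with a well cell count of 50 or more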;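 also: per-cell ratio of nuclear to cytoplasmic median beta-catenin stain intensity; plate controls were DMSO negative control for no effect and GSK-3 inhibitor IX positive control for full effect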
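Assay system: human HeLa cells, native beta-catenin; doses: 5 µM primary, 0.02–20 µM confirmation; incubation: compound treatment 24 h, 37°C, 5% CO2; technique: fluorescence imaging of beta-catenin antibody stain plus DAPI; measure: % activation, nuclear-to-cytoplasmic median beta-catenin signal ratio per cell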
Autophagy HCS: autophagy modulation, high-content screen; hit rate 0.98% among 190,000; MEF GFP-LC3 puncta imaging; test concentration mostly 10 µM; calls only at 10 µM (by protocol);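 active = percentage of spot-positive cells more than 3 SD above its plate mean, without a fluorescence outlier flag or 80% toxicity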;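 also: spot-positive cell cutoff set from DMSO-treated cells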
* marks the source's active call; other numbers are inactive results; i = inactive; · = no result shown; + = active, no number.

SMILES | MT stabilize HCS | CHOP inh | Dynein cargo inh | L major viab | b-catenin transl | Autophagy HCS
O=C(OCC(=O)N1CCc2ccccc2C1)c1cccnc1Cl | 3 | 2 | -0.26 | -5 | -1 | i
Nc1nc(Nc2ccc(Cl)cc2)nc(NCc2ccco2)c1[N+](=O)[O-] | · | 86* | -0.82 | · | 0 | ·
CC1CC2OC(=O)C3(C)CCCC(C)(C23)C1(O)CCc1ccoc1 (centres undefined) | · | 14 | -0.53 | · | 1 | ·
CC(C)N(CC#CCC(O)(c1ccccc1)c1ccccc1)CCO | 2 | 10 | 1.2 | 44 | 5 | i
CCOc1ccc(NCc2nnc(SCc3ccc(Cl)cc3)n2-c2ccccc2)cc1 | 2 | 58 | -0.61 | 24 | -2 | i
COC(=O)c1sc2ccccc2c1-n1cccc1C(=O)C(=O)Nc1ccc(C)cc1 | 32* | 44 | 0.98 | 3 | · | i
COc1ccccc1NC(=O)CN1CCN(CC(=O)Nc2ccc3c(c2)OCCO3)CC1 | 3 | 37 | 0.13 | 55* | 0 | i
COc1ccccc1NC(c1cccnc1)c1ccc2cccnc2c1O (centres undefined) | 2 | -245 | 0.95 | 3 | 0 | i
OCc1ccnc2c(O)cccc12 | 2 | -20 | -0.84 | 100* | -1 | ·
CC(=O)Nc1ccc(NC(=O)COc2ccc(Br)cc2C)cc1 | 3 | 25 | -0.61 | 62* | -3 | i
Cc1c(-c2ccccc2)nc2ccccc2c1C(=O)Oc1ccc([N+](=O)[O-])cc1 | 1 | 28 | -0.34 | 50* | 0 | i
COc1ccc(S(=O)(=O)NCCN2CCOCC2)c2ccccc12 | 7 | 33 | 1.8 | 6 | -6 | i
Cc1ccc(S(=O)(=O)CCSc2nc(C)cc(C(F)(F)F)c2C#N)cc1 | 3 | 26 | -1.4 | 7 | -1 | +
S=C(NCCC(c1ccccc1)c1ccccc1)Nc1cccc(Cl)c1 | 2 | 94* | -0.42 | 59* | 1 | i
O=C(NCCO)/C(=C\c1ccc([N+](=O)[O-])o1)NC(=O)c1ccccc1 | 3 | -11 | -0.35 | 27 | 1 | i
CCOC(=O)c1ccc(NC(=O)C(C)N2C(=O)c3ccccc3C2=O)cc1 (centres undefined) | 2 | 31 | -0.5 | -6 | -7 | i
CCOC(=O)C(=NCCCN(C)C)NNc1ccc(Br)cc1 | 3 | 33 | -0.29 | 67* | 2 | i
Cc1cc(NC(=O)c2sc(Nc3cccc(C(F)(F)F)c3)nc2N)no1 | 2 | 10 | -0.1 | 0 | -6 | i
O=C(Nc1nc(-c2ccccn2)cs1)c1ccc2c(c1)OCCO2 | 4 | 33 | 0.17 | 99* | -2 | i
CCn1c(SCC(=O)Nc2ccc3c(c2)c2ccccc2n3CC)nnc1-c1cnccn1 | 5 | 40 | -1.2 | 99* | -3 | i
Cc1cc(=O)[nH]c(SC(C(=O)O)c2ccccc2)n1 (centres undefined) | 2 | 5 | 0.89 | 73* | · | i
CCCCn1c(=O)c(C(=O)N/N=C/c2ccc(F)cc2)c(O)c2ccccc21 | 2 | 16 | 0.11 | 24 | 0 | i
CC(O)c1nc2ccccc2n1CC(=O)Nc1ccc(F)cc1Cl (centres undefined) | 4 | -1 | 0.94 | 3 | -2 | i
CC1=NN(c2ccccc2)C(=O)C1(C)[N+](=O)[O-] (centres undefined) | 6 | 36 | -0.63 | -6 | · | i
O=C(/C=C/c1ccccc1)NC1CC2CCCC(C1)N2Cc1ccccc1 (centres undefined) | · | -2 | -0.85 | · | 0 | ·
SMILES | MT stabilize HCS | CHOP inh | Dynein cargo inh | L major viab | b-catenin transl | Autophagy HCS
CCN(CC)S(=O)(=O)c1ccc(OC)c(NC(=O)c2cccc(C)c2[N+](=O)[O-])c1 | 2 | 9 | -0.52 | 5 | -6 | i
O=C(COC(=O)c1cc(=O)[nH]c(=O)[nH]1)Nc1cccc(S(=O)(=O)N2CCOCC2)c1 | 4 | 16 | -0.44 | -8 | 2 | i
N#C/C(=C\c1ccc(Sc2ccc(Cl)cc2)o1)c1nc2ccccc2[nH]1 | 6 | 59 | -2.7 | 60* | -2 | i
Cc1cc(C(=O)N2CCc3c([nH]c4ccccc34)C2c2cccc(Cl)c2)nn1C (centres undefined) | 3 | 92* | -0.28 | 30 | -1 | i
Cc1ccc(S(=O)(=O)N(CC(=O)N/N=C/c2ccco2)c2cc(Cl)cc(Cl)c2)cc1 | 13 | 75* | -0.27 | -1 | 0 | i
O=C(c1ccc(F)cc1)N1CCN2C(=O)c3ccccc3C12c1ccc(Cl)cc1 (centres undefined) | 3 | -53 | -0.11 | 46 | -3 | i
CN(C(=O)COC(=O)c1ccccc1Nc1ccccc1)C1CCS(=O)(=O)C1 (centres undefined) | 5 | 16 | 0.071 | 0 | 1 | i
Cn1cnnc1SCC(=O)N/N=C/c1ccc(OCC(N)=O)cc1 | · | 10 | -0.023 | · | 2 | ·
Cc1cccc(NC(=O)CCc2c(C)nc3ncnn3c2C)n1 | 2 | 20 | -1.3 | -6 | -1 | i
O=C(CN1CCN(C/C=C/c2ccccc2)CC1)Nc1cc([N+](=O)[O-])ccc1Cl | 2 | 30 | -0.32 | 56* | · | i
O=C(CSc1c2c(nc3cc(Cl)ccc13)CCCC2)NCCCN1CCOCC1 | 4 | -46 | -2.8 | 32 | -1 | i
O=c1cc(-c2ccccc2)nc(SCc2ccccc2F)[nH]1 | 3 | -2 | 1.2 | 7 | 0 | i
O=C(Nc1c(-c2ccccc2)nc2ccc(Cl)cn12)c1cccs1 | 1 | -5 | 0.65 | 79* | -2 | i
Cn1c(=O)c(=O)n(C)c2cc(S(=O)(=O)N3CCCC3C(=O)NCc3cccs3)ccc21 (centres undefined) | · | 15 | 0.69 | · | 1 | ·
COc1ccc(-c2nc3ccccc3nc2-c2ccccc2)cc1 | 4 | 49 | 0.46 | 18 | -1 | i
Cc1cccc(N(CC(=O)Nc2ccccc2-c2ccccc2)S(=O)(=O)c2ccccc2)c1C | 4 | -3 | 1.3 | 50* | 5 | i
CCOc1ccccc1N1CC(C(=O)Nc2ccc3c(c2)OCCO3)CC1=O (centres undefined) | 6 | -15 | 1 | 0 | 0 | +
O=C(OCC(O)CN1CCCCC1)C12CC3CC(CC(C3)C1)C2 (centres undefined) | 5 | 25 | -0.32 | 91* | 1 | i
Cc1cc2cc(CN(CC3CCCO3)C(=S)Nc3ccccc3)c(=O)[nH]c2cc1C (centres undefined) | 14* | 19 | 0.33 | 68* | 23 | i
